Laboratory results published in ChEMBL document CHEMBL1143166, “Derivatives of 4-amino-6-hydroxy-2-mercaptopyrimidine as novel, potent, and selective A3 adenosine receptor antagonists” (J Med Chem, 2008).

Legend:
[1] = target: T1, Adenosine receptor A1 (Homo sapiens) (UniProt P30542); assay: Displacement of […] from human adenosine A1 receptor expressed in CHO cells at 10 uM; format: cell-based
T1 sequence (whole entry): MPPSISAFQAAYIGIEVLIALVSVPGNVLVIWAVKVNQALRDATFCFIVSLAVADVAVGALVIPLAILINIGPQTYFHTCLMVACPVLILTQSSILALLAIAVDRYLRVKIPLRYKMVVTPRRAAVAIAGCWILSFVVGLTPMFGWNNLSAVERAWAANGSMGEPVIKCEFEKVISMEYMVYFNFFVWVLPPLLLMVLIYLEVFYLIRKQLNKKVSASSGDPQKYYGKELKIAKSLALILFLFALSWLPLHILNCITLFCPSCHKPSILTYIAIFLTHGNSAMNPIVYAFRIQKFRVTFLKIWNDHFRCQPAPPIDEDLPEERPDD
How it was run: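 Membranes (50 µg protein) from CHO cells stably expressing hA1 incubated 180 min at 25 °C in 50 mM Tris-HCl, 2 mM MgCl2, 2 U/mL ADA, pH 7.4, with 3 nM [3H]DPCPX and compound at 10 µM. Nonspecific binding defined with 50 µM R-PIA.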

[2] = target: T2, Adenosine receptor A2a (Homo sapiens, UniProt P29274); assay: Displacement of [3H]NECA from human adenosine A2A receptor expressed in CHO cells; format: cell-based
[3] = target: T2, Adenosine receptor A2a; assay: Displacement of [3H]NECA from human adenosine A2A receptor expressed in CHO cells at 10 uM; format: cell-based
How it was run: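 Membranes (80 µg) from hA2A-expressing CHO cells incubated 90 min at 25 °C in 50 mM Tris-HCl, 2 mM MgCl2, 2 U/mL ADA, pH 7.4, with 30 nM [3H]NECA and compound at 10 µM. Nonspecific binding defined with 100 µM NECA.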

[4] = target: T3, Adenosine receptor A1 (Homo sapiens, UniProt P30542); assay: Displacement of […] from human adenosine A1 receptor expressed in CHO cells; format: cell-based
T3 sequence (P30542 whole entry): T1 sequence (whole entry)

[5] = target: T4, Adenosine receptor A2b (Homo sapiens, UniProt P29275); assay: Antagonist activity at human adenosine A2B receptor expressed in CHO cells assessed as inhibition of NECA-mediated cAMP accumulation; format: functional, cell-based
T4 sequence (P29275 whole entry): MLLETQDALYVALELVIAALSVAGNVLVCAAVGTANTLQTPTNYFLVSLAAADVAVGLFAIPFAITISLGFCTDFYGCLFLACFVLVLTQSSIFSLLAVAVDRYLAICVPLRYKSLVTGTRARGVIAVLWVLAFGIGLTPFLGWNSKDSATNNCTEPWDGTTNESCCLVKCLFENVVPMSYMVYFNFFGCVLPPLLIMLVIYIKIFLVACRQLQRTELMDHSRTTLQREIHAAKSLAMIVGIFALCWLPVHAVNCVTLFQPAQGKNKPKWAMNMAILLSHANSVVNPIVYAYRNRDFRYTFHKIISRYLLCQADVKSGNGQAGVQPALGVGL
How it was run: (§1)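 hA2B-transfected CHO cells grown 48 h after plating, then preincubated 15 min at 37 °C in DMEM with Ro20-1724 (20 µM) and ADA (1 U/mL). Compound (1 nM–10 µM; single-point 10 µM) given 15 min at 37 °C, then 100 nM NECA. Stopped with 0.4 N HCl, neutralized with KOH. cAMP by competitive binding to bovine adrenal binding protein with [3H]cAMP. Mean ± SEM, four experiments in triplicate.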

[6] = target: T5, Adenosine receptor A2b (Homo sapiens) (UniProt P29275); assay: Antagonist activity at human adenosine A2B receptor expressed in CHO cells assessed as inhibition of NECA-mediated cAMP accumulation at 10 uM; format: functional, cell-based; how it was run: as §1
T5 sequence (whole entry): T4 sequence (P29275 whole entry)

[7] = target: T6, Adenosine receptor A3 (Homo sapiens) (UniProt P0DMS8); assay: Displacement of [125I]AB-MECA from human adenosine A3 receptor expressed in CHO cells at 1 uM; format: cell-based
T6 sequence (whole entry): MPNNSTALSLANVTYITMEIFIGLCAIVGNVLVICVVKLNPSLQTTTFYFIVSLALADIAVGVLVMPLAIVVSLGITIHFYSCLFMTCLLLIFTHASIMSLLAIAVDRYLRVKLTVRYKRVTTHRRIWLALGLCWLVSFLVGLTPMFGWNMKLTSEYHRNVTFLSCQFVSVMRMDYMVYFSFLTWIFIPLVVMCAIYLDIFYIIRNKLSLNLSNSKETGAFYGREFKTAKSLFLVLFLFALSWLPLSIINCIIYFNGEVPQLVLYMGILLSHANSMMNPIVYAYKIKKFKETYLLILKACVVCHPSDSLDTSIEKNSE

T2 sequence (P29274 whole entry): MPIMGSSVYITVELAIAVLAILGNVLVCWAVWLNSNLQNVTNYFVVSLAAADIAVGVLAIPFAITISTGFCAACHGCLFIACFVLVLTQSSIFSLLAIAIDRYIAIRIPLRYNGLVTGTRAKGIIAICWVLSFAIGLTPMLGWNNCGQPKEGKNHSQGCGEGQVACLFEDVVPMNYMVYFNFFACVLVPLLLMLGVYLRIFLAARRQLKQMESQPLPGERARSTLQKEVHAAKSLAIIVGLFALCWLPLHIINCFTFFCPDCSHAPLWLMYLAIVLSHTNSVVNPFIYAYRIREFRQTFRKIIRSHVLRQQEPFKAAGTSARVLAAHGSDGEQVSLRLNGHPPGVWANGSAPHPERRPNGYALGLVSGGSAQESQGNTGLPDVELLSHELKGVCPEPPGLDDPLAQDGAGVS

Row | SMILES | inhibition [1] [%] | Ki [2] [nM] | inhibition [3] [%] | Ki [4] [nM] | IC50 [5] [nM] | inhibition [6] [%] | inhibition [7] [%]
1 | CCCOc1cc(NC(=O)CC)nc(SC)n1 | 19 | 398 |  |  |  |  | 
2 | CCCOc1cc(NC(C)=O)nc(SCc2ccccc2)n1 | 34 |  | 23 |  |  |  | 
3 | CCCOc1cc(NC(=O)CC)nc(SCCC)n1 |  | 71 |  | 1460 |  |  | 
4 | CCCCSc1nc(NC(C)=O)cc(OCc2ccc(Cl)cc2)n1 | 0 |  | 26 |  |  |  | 
5 | CCSc1nc(NC(C)=O)cc(OCc2ccc(Cl)cc2)n1 |  |  | 56 | 4480 | > 10000 | 10 | 
6 | CCCSc1nc(NC(C)=O)cc(OCc2ccccc2Cl)n1 |  | 4150 |  | 1840 |  |  | 
7 | CCCSc1nc(NC(C)=O)cc(OCc2ccccc2)n1 |  |  | 36 | 2440 |  |  | 
8 | CCCOc1cc(NC(C)=O)nc(SC)n1 | 7 | 1120 |  |  |  |  | 
9 | COc1cc(NC(C)=O)nc(SC)n1 | 30 |  | 29 |  |  |  | 49
10 | CCCSc1nc(NC(C)=O)cc(OCc2cccc(Cl)c2)n1 |  |  | 41 | 582 |  |  | 
11 | CCC(=O)Nc1cc(OC)nc(SC)n1 | 2 |  | 21 |  |  |  | 51
12 | CCCSc1nc(NC(C)=O)cc(OCc2ccc(Cl)cc2)n1 | 17 |  | 43 |  | > 10000 | 0 | 
13 | CCCSc1nc(NC(=O)CC)cc(OC)n1 |  |  | 4 | 486 |  |  | 

More lines, now with the values ahead:

Row | inhibition [1] [%] | Ki [2] [nM] | inhibition [3] [%] | Ki [4] [nM] | IC50 [5] [nM] | inhibition [6] [%] | inhibition [7] [%] | SMILES
14 | 43 |  | 33 |  |  |  |  | CCCSc1nc(NC(C)=O)cc(OCC2CCCCC2)n1
15 | 43 |  | 10 |  |  |  |  | CCCSc1nc(NC(C)=O)cc(OC)n1
16 |  |  | 30 | 5470 |  |  |  | CCCOc1cc(NC(C)=O)nc(SCCC)n1
17 |  |  | 27 | 2080 | > 10000 | 13 |  | CCCSc1nc(NC(C)=O)cc(OCCc2ccccc2)n1
18 | 46 |  | 29 |  |  |  |  | CCCSc1nc(NC(C)=O)cc(OCc2ccc(Cl)cc2Cl)n1
19 |  |  | 47 | 2440 | > 10000 | 0 |  | CCCSc1nc(NC(C)=O)cc(OCc2ccc(OC)cc2)n1
